Source: ChEMBL document CHEMBL3585302, “Synthesis and antibacterial activities of cadiolides A, B and C and analogues” (Bioorg Med Chem, 2015)
Calls of active or inactive are those of the source.

What was measured:
Assay type in all cases: functional, organism-based
Bacillus cereus = experiment: Antibacterial activity against Bacillus cereus CECT 148 assessed as inhibition of microbial growth at 125 ug/ml incubated for 18 hrs by 2-fold microtiter broth dilution method
Outline: (§1)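 Compounds in DMSO, ten 2-fold serial dilutions (125 down to 0.24 µg/mL tested). Bacteria at OD620 = 0.001 in Nutrient Broth mixed 1:1 with dilutions. Incubated overnight (18 h) at 28°C or 37°C according to strain. Growth read turbidimetrically at OD620. MIC is the lowest concentration giving complete growth inhibition. Triplicate runs. Tetracycline as reference.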

Staphylococcus aureus = experiment: Antibacterial activity against Staphylococcus aureus CECT 86 assessed as inhibition of microbial growth at 125 ug/ml incubated for 18 hrs by 2-fold microtiter broth dilution method; outline: as §1
Enterococcus faecalis = experiment: Antibacterial activity against Enterococcus faecalis CECT 481 assessed as inhibition of microbial growth at 125 ug/ml incubated for 18 hrs by 2-fold microtiter broth dilution method; outline: as §1
Salmonella typhi = experiment: Antibacterial activity against Salmonella typhi CECT 409 assessed as inhibition of microbial growth at 125 ug/ml incubated for 18 hrs by 2-fold microtiter broth dilution method; conditions: Salmonella enterica subsp. enterica serovar Typhi
Outline: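 Compounds in DMSO, ten 2-fold serial dilutions (125 down to 0.24 µg/mL), mixed 1:1 with bacteria in Nutrient Broth at OD620 = 0.001. Incubated overnight (18 h) at 28 or 37 °C depending on strain. Growth read turbidimetrically at OD620; MIC is the lowest concentration completely inhibiting growth, per CLSI. Triplicate runs; tetracycline reference.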

Escherichia coli [1] = experiment: Antibacterial activity against Escherichia coli CECT 405 assessed as inhibition of microbial growth at 125 ug/ml incubated for 18 hrs by 2-fold microtiter broth dilution method; outline: as §1
[2] = test system: Pectobacterium carotovorum; experiment: Antibacterial activity against Erwinia carotovora CECT 225 assessed as inhibition of microbial growth at 125 ug/ml incubated for 18 hrs by 2-fold microtiter broth dilution method; outline: as §1
Bacillus subtilis = experiment: Antibacterial activity against Bacillus subtilis CECT 35 assessed as inhibition of microbial growth at 125 ug/ml incubated for 18 hrs by 2-fold microtiter broth dilution method; outline: as §1
Escherichia coli [3] = experiment: Antibacterial activity against Escherichia coli CECT 100 assessed as inhibition of microbial growth at 125 ug/ml incubated for 18 hrs by 2-fold microtiter broth dilution method; outline: as §1

Measured: growth inhibition (GI)

COc1c(Br)cc(C2=C(C(=O)c3ccco3)C(=O)O/C2=C\c2ccc(O)c(Br)c2)cc1Br
inactive: all assays above

COc1c(Br)cc(C2=C(C(=O)c3cc(Br)c(O)c(Br)c3)C(=O)O/C2=C\c2cc(Br)c(O)c(Br)c2)cc1Br
inactive: all assays above

COc1ccc(C2=C(C(=O)c3ccco3)C(=O)O/C2=C\c2ccc(O)cc2)cc1
inactive: all assays above

COc1ccc(C2=C(C(=O)c3ccc(O)cc3)C(=O)O/C2=C\c2ccc(O)cc2)cc1
inactive: all assays above

COc1c(Br)cc(C2=C(C(=O)c3ccc(O)c(Br)c3)C(=O)O/C2=C\c2cc(Br)c(O)c(Br)c2)cc1Br
inactive: all assays above

COc1c(Br)cc(C2=C(C(=O)c3cc(Br)c(O)c(Br)c3)C(=O)O/C2=C\c2ccc(O)cc2)cc1Br
inactive: all assays above

COc1ccc(C2=C(C(=O)c3ccco3)C(=O)O/C2=C\c2ccc(O)c(Br)c2)cc1Br
inactive: all assays above

COc1ccc(C2=C(C(=O)c3ccc(O)cc3)C(=O)O/C2=C\c2ccc(O)c(Br)c2)cc1
inactive: all assays above

COc1c(Br)cc(C2=C(C(=O)c3ccc(O)c(Br)c3)C(=O)O/C2=C\c2ccc(O)c(Br)c2)cc1Br
inactive: all assays above

COc1ccc(C2=C(C(=O)c3cc(Br)c(O)c(Br)c3)C(=O)O/C2=C\c2ccc(O)c(Br)c2)cc1Br
inactive: all assays above

COc1c(Br)cc(C2=C(C(=O)c3ccc(O)cc3)C(=O)O/C2=C\c2cc(Br)c(O)c(Br)c2)cc1Br
inactive: all assays above
